Laboratory results from ChEMBL document CHEMBL1157464, “1-[(3-Aryloxy-3-aryl)propyl]-1H-imidazoles, new imidazoles with potent activity against Candida albicans and dermatophytes. Synthesis, structure-activity relationship, and molecular modeling studies” (J Med Chem, 2008).
Converted amounts (≈) assume the structure as drawn.

Tested on: Candida parapsilosis
Assay: Antifungal activity against Candida parapsilosis ATCC 22019 at 35 degC after 48 hrs by broth microdilution test
Format: functional
Details: not given
Method in brief: (§1)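 Broth microdilution per NCCLS M27-A2. Stocks in 100% DMSO, diluted in RPMI 1640 with 0.165 M MOPS at pH 7.0; final range 0.25–128 µg/mL. Inoculum 1000–5000 cells/mL from SDA subcultures. […] C. parapsilosis ATCC22019 served as QC strain.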

SMILES | MFC [mg/L] | MIC [mg/L]
Clc1ccc(OC(CCn2ccnc2)c2ccccc2)c(Cl)c1 (single isomer, unassigned; (-)) | 8 (≈ 23 µM) | 1 (≈ 2.88 µM)
Cc1ccc(OC(CCn2ccnc2)c2ccccc2)cc1 (single isomer, unassigned; (+)) | 8 (≈ 27.4 µM) | 1 (≈ 3.42 µM)
Clc1ccc(OC(CCn2ccnc2)c2ccccc2)c(Cl)c1 (stereo in doubt; (+)-14a) | 4 (≈ 11.5 µM) | 0.5 (≈ 1.44 µM)
Cc1ccc(OC(CCn2ccnc2)c2ccccc2)cc1 (single isomer, unassigned; (-)) |  | 2 (≈ 6.84 µM)

Same assay, conditions: Lodderomyces parapsilosis, ATCC 22019, 48 h; read-out: MFC

SMILES | MFC [mg/L]
Cc1ccc(C(CCn2ccnc2)Oc2c(Cl)cccc2Cl)cc1 (stereo unspecified) | 16 (≈ 44.3 µM)
Cc1ccc(C(CCn2ccnc2)Oc2ccccc2)cc1 (stereo unspecified) | 32 (≈ 109 µM)
Clc1ccc(C(CCn2cncn2)Oc2ccc(Cl)cc2Cl)cc1 (stereo unspecified) | 64 (≈ 167 µM)
CC(C)(C)c1ccc(OC(CCn2ccnc2)c2ccc(Cl)cc2)cc1 (stereo unspecified) | 4 (≈ 10.8 µM)
Cc1ccc(OC(CCn2ccnc2)c2ccc(Cl)cc2)c(C)c1 (stereo unspecified) | 32 (≈ 93.9 µM)
O=[N+]([O-])O.c1ccc(C(OCCn2ccnc2)c2ccccc2)cc1 | 64
Clc1ccc(OC(CCn2cncn2)c2ccccc2)c(Cl)c1 (stereo unspecified) | 64 (≈ 184 µM)

Same assay, conditions: Lodderomyces parapsilosis, ATCC 22019, 48 h; read-out: MIC

MIC [mg/L] | SMILES
1 (≈ 2.77 µM) | Cc1ccc(C(CCn2ccnc2)Oc2c(Cl)cccc2Cl)cc1 (stereo unspecified)
4 (≈ 13.7 µM) | Cc1ccc(C(CCn2ccnc2)Oc2ccccc2)cc1 (stereo unspecified)
32 (≈ 83.6 µM) | Clc1ccc(C(CCn2cncn2)Oc2ccc(Cl)cc2Cl)cc1 (stereo unspecified)
2 (≈ 5.42 µM) | CC(C)(C)c1ccc(OC(CCn2ccnc2)c2ccc(Cl)cc2)cc1 (stereo unspecified)
8 (≈ 23.5 µM) | Cc1ccc(OC(CCn2ccnc2)c2ccc(Cl)cc2)c(C)c1 (stereo unspecified)
32 | O=[N+]([O-])O.c1ccc(C(OCCn2ccnc2)c2ccccc2)cc1
32 (≈ 91.9 µM) | Clc1ccc(OC(CCn2cncn2)c2ccccc2)c(Cl)c1 (stereo unspecified)

Tested on: Candida albicans
Assay: Antifungal activity against Candida albicans ATCC 10261 at 35 degC after 48 hrs by broth microdilution test
Format: functional
Details: not given
Method in brief: as §1

SMILES | MIC [mg/L] | MIC90 [mg/L] | MIC50 [mg/L]
Clc1ccc(OC(CCn2ccnc2)c2ccccc2)c(Cl)c1 (single isomer, unassigned; (-)) | 11.8 (≈ 34 µM) | 16 (≈ 46.1 µM) | 
Cc1ccc(OC(CCn2ccnc2)c2ccccc2)cc1 (single isomer, unassigned; (+)) | 6.5 (≈ 22.2 µM) | 8 (≈ 27.4 µM) | 
Clc1ccc(OC(CCn2ccnc2)c2ccccc2)c(Cl)c1 (stereo in doubt; (+)-14a) | 3.2 (≈ 9.22 µM) | 4 (≈ 11.5 µM) | 4 (≈ 11.5 µM)
Cc1ccc(OC(CCn2ccnc2)c2ccccc2)cc1 (single isomer, unassigned; (-)) | 28.3 (≈ 96.8 µM) | 64 (≈ 219 µM) | 16 (≈ 54.7 µM)

Same assay, conditions: Candida albicans, ATCC 10261, 48 h; read-out: MIC

MIC [mg/L] | SMILES
42 (≈ 116 µM) | Cc1ccc(C(CCn2ccnc2)Oc2c(Cl)cccc2Cl)cc1 (stereo unspecified)
20.3 (≈ 69.4 µM) | Cc1ccc(C(CCn2ccnc2)Oc2ccccc2)cc1 (stereo unspecified)
> 128 | Clc1ccc(C(CCn2cncn2)Oc2ccc(Cl)cc2Cl)cc1 (stereo unspecified)
57.1 (≈ 155 µM) | CC(C)(C)c1ccc(OC(CCn2ccnc2)c2ccc(Cl)cc2)cc1 (stereo unspecified)
13.5 (≈ 39.6 µM) | Cc1ccc(OC(CCn2ccnc2)c2ccc(Cl)cc2)c(C)c1 (stereo unspecified)
78.1 | O=[N+]([O-])O.c1ccc(C(OCCn2ccnc2)c2ccccc2)cc1
> 128 | Clc1ccc(OC(CCn2cncn2)c2ccccc2)c(Cl)c1 (stereo unspecified)

Same assay, conditions: Candida albicans, ATCC 10261, 48 h; read-out: MIC50

MIC50 [mg/L] | SMILES
8 (≈ 22.1 µM) | Cc1ccc(C(CCn2ccnc2)Oc2c(Cl)cccc2Cl)cc1 (stereo unspecified)
16 (≈ 54.7 µM) | Cc1ccc(C(CCn2ccnc2)Oc2ccccc2)cc1 (stereo unspecified)
> 128 | Clc1ccc(C(CCn2cncn2)Oc2ccc(Cl)cc2Cl)cc1 (stereo unspecified)
64 (≈ 173 µM) | CC(C)(C)c1ccc(OC(CCn2ccnc2)c2ccc(Cl)cc2)cc1 (stereo unspecified)
16 (≈ 46.9 µM) | Cc1ccc(OC(CCn2ccnc2)c2ccc(Cl)cc2)c(C)c1 (stereo unspecified)
64 | O=[N+]([O-])O.c1ccc(C(OCCn2ccnc2)c2ccccc2)cc1
> 128 | Clc1ccc(OC(CCn2cncn2)c2ccccc2)c(Cl)c1 (stereo unspecified)

Same assay, conditions: Candida albicans, ATCC 10261, 48 h; read-out: MIC90

MIC90 [mg/L] | SMILES
128 (≈ 354 µM) | Cc1ccc(C(CCn2ccnc2)Oc2c(Cl)cccc2Cl)cc1 (stereo unspecified)
32 (≈ 109 µM) | Cc1ccc(C(CCn2ccnc2)Oc2ccccc2)cc1 (stereo unspecified)
> 128 | Clc1ccc(C(CCn2cncn2)Oc2ccc(Cl)cc2Cl)cc1 (stereo unspecified)
64 (≈ 173 µM) | CC(C)(C)c1ccc(OC(CCn2ccnc2)c2ccc(Cl)cc2)cc1 (stereo unspecified)
16 (≈ 46.9 µM) | Cc1ccc(OC(CCn2ccnc2)c2ccc(Cl)cc2)c(C)c1 (stereo unspecified)
128 | O=[N+]([O-])O.c1ccc(C(OCCn2ccnc2)c2ccccc2)cc1
> 128 | Clc1ccc(OC(CCn2cncn2)c2ccccc2)c(Cl)c1 (stereo unspecified)

Tested on: Candida albicans
Assay: Antifungal activity against Candida albicans ATCC 10261 at 35 degC after 48 to 96 hrs by broth microdilution test
Format: functional
Details: not given
Method in brief: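 Minimal fungicidal concentration for Candida. […] MFC is the lowest concentration allowing fewer than two colonies (99% killing).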

SMILES | MFC50 [mg/L] | MFC90 [mg/L] | MFC [mg/L]
Cc1ccc(C(CCn2ccnc2)Oc2c(Cl)cccc2Cl)cc1 (stereo unspecified) | 32 (≈ 88.6 µM) | 128 (≈ 354 µM) | 
Cc1ccc(C(CCn2ccnc2)Oc2ccccc2)cc1 (stereo unspecified) | 32 (≈ 109 µM) | 64 (≈ 219 µM) | 
Clc1ccc(C(CCn2cncn2)Oc2ccc(Cl)cc2Cl)cc1 (stereo unspecified) | >128 | >128 | 
CC(C)(C)c1ccc(OC(CCn2ccnc2)c2ccc(Cl)cc2)cc1 (stereo unspecified) | 64 (≈ 173 µM) | 64 (≈ 173 µM) | 
Cc1ccc(OC(CCn2ccnc2)c2ccc(Cl)cc2)c(C)c1 (stereo unspecified) | 32 (≈ 93.9 µM) | 32 (≈ 93.9 µM) | 
O=[N+]([O-])O.c1ccc(C(OCCn2ccnc2)c2ccccc2)cc1 | 128 | >256 | 
Clc1ccc(OC(CCn2cncn2)c2ccccc2)c(Cl)c1 (stereo unspecified) | >128 | >128 | 
Clc1ccc(OC(CCn2ccnc2)c2ccccc2)c(Cl)c1 (single isomer, unassigned; (-)) | 32 (≈ 92.2 µM) | 32 (≈ 92.2 µM) | 28.6 (≈ 82.4 µM)
Cc1ccc(OC(CCn2ccnc2)c2ccccc2)cc1 (single isomer, unassigned; (+)) |  |  | 14.9 (≈ 51 µM)
Clc1ccc(OC(CCn2ccnc2)c2ccccc2)c(Cl)c1 (stereo in doubt; (+)-14a) |  | 8 (≈ 23 µM) | 7.4 (≈ 21.3 µM)
Cc1ccc(OC(CCn2ccnc2)c2ccccc2)cc1 (single isomer, unassigned; (-)) | 64 (≈ 219 µM) | 64 (≈ 219 µM) | 51.4 (≈ 176 µM)

Same assay, conditions: Candida albicans, ATCC 10261; read-out: MFC

SMILES | MFC [mg/L]
Cc1ccc(C(CCn2ccnc2)Oc2c(Cl)cccc2Cl)cc1 (stereo unspecified) | 62.9 (≈ 174 µM)
Cc1ccc(C(CCn2ccnc2)Oc2ccccc2)cc1 (stereo unspecified) | 38.4 (≈ 131 µM)
Clc1ccc(C(CCn2cncn2)Oc2ccc(Cl)cc2Cl)cc1 (stereo unspecified) | > 128
CC(C)(C)c1ccc(OC(CCn2ccnc2)c2ccc(Cl)cc2)cc1 (stereo unspecified) | 64 (≈ 173 µM)
Cc1ccc(OC(CCn2ccnc2)c2ccc(Cl)cc2)c(C)c1 (stereo unspecified) | 28 (≈ 82.1 µM)
O=[N+]([O-])O.c1ccc(C(OCCn2ccnc2)c2ccccc2)cc1 | 230
Clc1ccc(OC(CCn2cncn2)c2ccccc2)c(Cl)c1 (stereo unspecified) | > 128

Tested on: Arthrodermataceae
Assay: Antifungal activity against dermatophytes at 28 degC after 7 days by broth microdilution test
Format: functional
Details: 168 h
Method in brief: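 Ten clinical isolates (two M. canis, five M. gypseum, three T. mentagrophytes) tested by NCCLS M38-A broth microdilution in MOPS-buffered RPMI 1640, pH 7.0, over 0.25–128 µg/mL. Conidial/hyphal suspension from PDA slants (28 °C, 7 days) adjusted to 65–70% transmittance at OD530, then diluted 1:50.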

MIC [mg/L] | MIC50 [mg/L] | MIC90 [mg/L] | SMILES
10.4 (≈ 27.2 µM) | 8 (≈ 20.9 µM) | 16 (≈ 41.8 µM) | Clc1ccc(C(CCn2cncn2)Oc2ccc(Cl)cc2Cl)cc1 (stereo unspecified)
9.2 (≈ 24.9 µM) | 8 (≈ 21.7 µM) | 16 (≈ 43.4 µM) | CC(C)(C)c1ccc(OC(CCn2ccnc2)c2ccc(Cl)cc2)cc1 (stereo unspecified)
32.5 (≈ 95.3 µM) | 32 (≈ 93.9 µM) | 32 (≈ 93.9 µM) | Cc1ccc(OC(CCn2ccnc2)c2ccc(Cl)cc2)c(C)c1 (stereo unspecified)
22.4 (≈ 64.3 µM) | 16 (≈ 45.9 µM) | 32 (≈ 91.9 µM) | Clc1ccc(OC(CCn2cncn2)c2ccccc2)c(Cl)c1 (stereo unspecified)

Tested on: Arthrodermataceae
Assay: Antifungal activity against dermatophytes at 28 degC after 5 days by broth microdilution test
Details: not given

SMILES | MFC90 [mg/L]
Clc1ccc(C(CCn2cncn2)Oc2ccc(Cl)cc2Cl)cc1 (stereo unspecified) | >128
CC(C)(C)c1ccc(OC(CCn2ccnc2)c2ccc(Cl)cc2)cc1 (stereo unspecified) | 32 (≈ 86.7 µM)
Cc1ccc(OC(CCn2ccnc2)c2ccc(Cl)cc2)c(C)c1 (stereo unspecified) | 64 (≈ 188 µM)
Clc1ccc(OC(CCn2cncn2)c2ccccc2)c(Cl)c1 (stereo unspecified) | 64 (≈ 184 µM)

Same assay, conditions: Arthrodermataceae

SMILES | MFC [mg/L]
Clc1ccc(C(CCn2cncn2)Oc2ccc(Cl)cc2Cl)cc1 (stereo unspecified) | 138 (≈ 360 µM)
CC(C)(C)c1ccc(OC(CCn2ccnc2)c2ccc(Cl)cc2)cc1 (stereo unspecified) | 26 (≈ 70.5 µM)
Cc1ccc(OC(CCn2ccnc2)c2ccc(Cl)cc2)c(C)c1 (stereo unspecified) | 58 (≈ 170 µM)
Clc1ccc(OC(CCn2cncn2)c2ccccc2)c(Cl)c1 (stereo unspecified) | 44.8 (≈ 129 µM)

Tested on: Arthrodermataceae
Assay: Antifungal activity against dermatophytes at 28 degC after 48 to 96 hrs by broth microdilution test
Details: not given

SMILES | MFC50 [mg/L]
Clc1ccc(C(CCn2cncn2)Oc2ccc(Cl)cc2Cl)cc1 (stereo unspecified) | 32 (≈ 83.6 µM)
CC(C)(C)c1ccc(OC(CCn2ccnc2)c2ccc(Cl)cc2)cc1 (stereo unspecified) | 16 (≈ 43.4 µM)
Cc1ccc(OC(CCn2ccnc2)c2ccc(Cl)cc2)c(C)c1 (stereo unspecified) | 64 (≈ 188 µM)
Clc1ccc(OC(CCn2cncn2)c2ccccc2)c(Cl)c1 (stereo unspecified) | 32 (≈ 91.9 µM)
